One block for each compound: values may come before it.
How the values were obtained:
[1] = target: T1, Amine oxidase [flavin-containing] A (Mus musculus, UniProt Q64133); assay: Inhibition of MAO A in mouse GL26 cells preincubated for 20 mins followed by 14C-labeled 5-hydroxytryptamine addition and measured after 20 mins by scintillation counter analysis; format: cell-based
T1 sequence (Q64133 whole entry): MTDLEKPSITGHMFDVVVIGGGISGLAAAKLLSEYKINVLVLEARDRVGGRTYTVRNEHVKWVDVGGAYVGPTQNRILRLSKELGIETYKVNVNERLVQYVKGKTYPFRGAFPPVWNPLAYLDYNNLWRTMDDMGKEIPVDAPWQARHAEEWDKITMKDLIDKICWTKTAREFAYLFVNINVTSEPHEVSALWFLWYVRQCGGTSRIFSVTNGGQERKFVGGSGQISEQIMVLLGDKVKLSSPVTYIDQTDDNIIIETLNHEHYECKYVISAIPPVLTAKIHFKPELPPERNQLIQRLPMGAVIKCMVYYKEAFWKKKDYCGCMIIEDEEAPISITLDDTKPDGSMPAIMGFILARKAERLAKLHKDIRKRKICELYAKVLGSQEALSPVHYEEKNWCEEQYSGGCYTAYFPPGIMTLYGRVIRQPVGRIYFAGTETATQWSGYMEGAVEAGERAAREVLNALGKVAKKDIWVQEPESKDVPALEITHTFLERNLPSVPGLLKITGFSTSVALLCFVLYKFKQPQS

U-251 [2] = assay: Antiproliferative activity against human Temozolomide-resistant U-251 cells assessed as inhibition of cell growth measured after 48 hrs by MTT assay; format: functional, cell-based; settings: U-251, 48 h
Procedure, shortened: (§1)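 Cells plated at 5×10³ per well 24 h before compound and grown in DMEM with 10% FBS at 37°C, 5% CO₂. After 48 h exposure, the medium was replaced with 0.5 mg/mL MTT for 3 h. Formazan was dissolved in DMSO and read at 570 nm.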

[3] = target: Heat shock protein HSP 90-alpha (Homo sapiens, UniProt P07900); assay: Inhibition of human recombinant HSP90alpha preincubated for 30 mins followed by FITC-GM addition and mesured after 3 hrs by fluorescence polarization assay
[4] = Antiproliferative activity against mouse GL26 cells assessed as inhibition of cell growth measured after 48 hrs by MTT assay; format: functional, cell-based; settings: GL26, 48 h; procedure, shortened: as §1
U-251 [5] = assay: Downregulation of HER2 expression in human Temozolomide-resistant U-251 cells incubated for 24 hrs by Western blot analysis; format: functional, cell-based; settings: dose 0.1-3 µM
GL26 [6] = assay: Downregulation of Akt phosphorylation expression at Ser 473 residues in mouse GL26 cells incubated for 24 hrs by Western blot analysis; format: functional, cell-based; settings: dose 0.1-3 µM
U-251 [7] = assay: Downregulation of Akt phosphorylation expression at Ser 473 residues in human Temozolomide-resistant U-251 cells incubated for 24 hrs by Western blot analysis; format: functional, cell-based; settings: dose 0.1-3 µM
GL26 [8] = assay: Downregulation of HER2 expression in mouse GL26 cells incubated for 24 hrs by Western blot analysis; format: functional, cell-based; settings: dose 0.1-3 µM

Compound: C#CCN(C)CCCOc1cc(N(C)C(=O)c2cc(C(C)C)c(O)cc2O)ccc1Cl
IC50 [1]: > 10000 nM

Compound: C#CCN(C)CCCOc1cc(NC(=O)c2cc(C(C)C)c(O)cc2O)ccc1Cl
IC50 [1]: 2360 nM

Compound: C#CCN(C)CCCOc1ccc(N(CCC)C(=O)c2cc(C(C)C)c(O)cc2O)cc1Cl
IC50 (U-251 [2]): > 10000 nM
IC50 [1]: 3860 nM
IC50 [3]: 170 nM
IC50 [4]: 8420 nM

Compound: CC(C)c1cc(-c2n[nH]c(=O)n2-c2ccc3c(ccn3C)c2)c(O)cc1O [GANETESPIB]
IC50 (U-251 [2]): > 10000 nM
Activity (U-251 [5]): Dose-Dependent Effect
IC50 [1]: > 10000 nM
Activity (GL26 [6]): Dose-Dependent Effect
Activity (U-251 [7]): Dose-Dependent Effect
Activity (GL26 [8]): Dose-Dependent Effect

The remaining lines, values ahead:

IC50 [1]: 2360 nM
Compound: C#CCN(C)CCCOc1cccc(NC(=O)c2cc(C(C)C)c(O)cc2O)c1Cl

IC50 [1]: 2270 nM
Compound: C#CCN(C)CCCOc1cccc(N(CC)C(=O)c2cc(C(C)C)c(O)cc2O)c1Cl

IC50 [1]: 880 nM
Compound: C#CCN(C)CCCOc1cccc(N(CCC)C(=O)c2cc(C(C)C)c(O)cc2O)c1Cl

From ChEMBL document CHEMBL5370536, “Design, synthesis, and biological activity of dual monoamine oxidase A and heat shock protein 90 inhibitors, N-Methylpropargylamine-conjugated 4-isopropylresorcinol for glioblastoma” (Eur J Med Chem, 2023)
